Values after ≈ are worked out from the molar mass of the structure shown.
Experiments:
[1] = Safety index = Ratio of lethal dose / suppressive dose value; assay type: toxicity; details: for selectivity ratio: read-out: Safety index
Procedure, shortened: (§1)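 Female BDF1 mice (6 weeks old) were immunized iv with 1 × 10^8 SRBC, then given the test compound's sodium salt in water per os on days 1–3. Serum was taken on day 7 and serially two-fold diluted in PBS with 5 × 10^-5 M 2-mercaptoethanol. 1% SRBC was added, plates were held 14 h at 25 °C, and hemagglutination titer was read visually. Lethal dose is the dose (mg/kg) at which one mouse died; index = lethal dose / dose giving 75% suppression.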

[2] = Compound dose causing lethality in mice; assay type: toxicity; details: mouse, in vivo; procedure, shortened: as §1
T-cell [3] = assay: Inhibitory activity against Con A-stimulated Tcell proliferation.; assay type: functional, cell-based, Mus musculus
Procedure, shortened: (§2)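 Mouse spleen cells stimulated with mitogen, concanavalin A for T cells or lipopolysaccharide for B cells; inhibition of proliferative response measured, IC50 in ng/mL.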

[4] = Inhibitory activity against LPS-stimulated B cell proliferation.; assay type: functional, cell-based, Mus musculus; procedure, shortened: as §2
Mus musculus [5] = species: Mus musculus; assay: Compound dose suppressing antibody production by 75% in mice; assay type: functional
Procedure, shortened: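 Female BDF1 mice (6 weeks old) immunized i.v. with 1 × 10^8 SRBC; sodium salt dissolved in water given orally days 1–3. Serum taken day 7; two-fold serial dilutions in PBS with 5 × 10^-5 M 2-mercaptoethanol mixed with 1% SRBC, 14 h at 25 °C; hemagglutination titer read visually. Dose giving 75% suppression, mg/kg.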

EL4 = assay: Inhibitory growth of EL4 thymoma cell line from C57BL/6 mice; assay type: functional, cell-based; details: Mus musculus
Procedure, shortened: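 EL4 thymoma cells (C57BL/6 origin), 4 × 10^4 per well, exposed to compound in DMSO at final 0–50 μg/mL for 1 day at 37 °C, 5% CO2, humidified air; proliferation then measured.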

Rattus norvegicus = species: Rattus norvegicus; assay: Effect on RA model was examined using adjuvant arthritis in rats.; assay type: functional
Procedure, shortened: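 Female Lewis rats (7 weeks, 140–160 g) sensitized by s.c. injection into left hind paw of liquid paraffin containing 0.5 mg Mycobacterium butyricum. 0.6% suspension in arabic gum given orally 5 days/week from day 1 (12 doses). Uninjected paw volume measured by plethysmometer until day 17; ED50 from inhibition versus vehicle control.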

Mus musculus [6] = assay: secondary antibody response in mice at 2.5 mg/kg; assay type: functional
Procedure, shortened: (§3)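 Female BDF1 mice (6 weeks old) immunized i.v. with 1 × 10^5 SRBC on days 0, 7 and 14; sodium salt in water given orally 5 days/week from day 0 (15 doses). Serum taken day 20; hemagglutination titer by serial two-fold dilution with 1% SRBC, 14 h at 25 °C, read visually; mean log2 titer ± SD.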

Mus musculus [7] = assay: secondary antibody response in mice at 0.625 mg/kg; assay type: functional; procedure, shortened: as §3
T-cell [8] = assay: Inhibitory activity against Con A-stimulated T cell proliferation.; assay type: functional, cell-based; details: Mus musculus; procedure, shortened: as §2
Mus musculus [9] = assay: secondary antibody response in mice at 1.25 mg/kg; assay type: functional; procedure, shortened: as §3
[10] = Ratio of LD50 / ED50 value against adjuvant arthritis in rats.; assay type: functional
Procedure, shortened: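 Female Lewis rats (7 weeks, 140–160 g) sensitized by subcutaneous injection into left hind paw of 0.05 mL liquid paraffin containing 0.5 mg Mycobacterium butyricum. Compound given orally as 0.6% suspension in arabic gum, five days a week from day 1 (12 days total). Uninjected paw volume measured by plethysmometer until day 17; inhibition versus vehicle control gives ED50; index is LD50/ED50.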

[11] = Lethal dose in rats.; assay type: toxicity; details: rat, in vivo
[12] = Mus musculus, T-cell, read-out: IC50
[13] = Rattus norvegicus, read-out: ED50

## Cc1cc(C(=O)N[C@@H](CC(F)C(=O)O)C(=O)O)ccc1NCc1cnc2nc(N)nc(N)c2n1 (stereo in doubt; form 1)
[1]
  selectivity ratio: 40
[2]
  Lethal dose: 12.5 mg/kg
T-cell [3]; [12]
  IC50: 7.8 ng/mL (≈ 0.0165 µM)
[4]
  IC50: 9.9 ng/mL (≈ 0.021 µM)
Mus musculus [5]
  Suppressive dose: 0.31 mg/kg
EL4
  IC50: > 100 µM

## CCCc1cc(C(=O)N[C@@H](CC(F)C(=O)O)C(=O)O)ccc1NCc1cnc2nc(N)nc(N)c2n1 (stereo in doubt; form 1)
[1]
  Safety index: 40
[2]
  Lethal dose: 200 mg/kg
T-cell [3]; [12]
  IC50: 5.3 ng/mL (≈ 0.0106 µM)
[4]
  IC50: 22.2 ng/mL (≈ 0.0444 µM)
Mus musculus [5]
  Suppressive dose: 10 mg/kg
EL4
  IC50: > 100 µM

## CN(Cc1cnc2nc(N)nc(N)c2n1)c1ccc(C(=O)N[C@@H](CCC(=O)O)C(=O)O)cc1 [METHOTREXATE]
Rattus norvegicus; [13]
  ED50: 0.058 mg/kg
[1]
  selectivity ratio: 64
[2]
  Lethal dose: 40 mg/kg
Mus musculus [6]
  Log2: 4
[4]
  IC50: 12.5 ng/mL (≈ 0.0275 µM)
Mus musculus [7]
  Log2: 5.4
T-cell [8]
  IC50: 6.1 ng/mL (≈ 0.0134 µM)
Mus musculus [5]
  Suppressive dose: 0.625 mg/kg
Mus musculus [9]
  Log2: 4.2
[10]
  Safety index: 14.1
[11]; read-out: LD50
  LD50: 0.82 mg/kg
EL4
  IC50: 1.57 µM

## Cc1cc(C(=O)N[C@@H](CC(F)C(=O)O)C(=O)O)ccc1NCc1cnc2nc(N)nc(N)c2n1 (stereo in doubt; form 2)
[1]
  Safety index: 80
[2]
  Lethal dose: 100 mg/kg
T-cell [3]; t-cell
  IC50: 10.7 ng/mL (≈ 0.0226 µM)
[4]
  IC50: 16.5 ng/mL (≈ 0.0349 µM)
Mus musculus [5]
  Suppressive dose: 1.25 mg/kg

## Nc1nc(N)c2nc(CNc3ccc(C(=O)N[C@@H](CC(F)C(=O)O)C(=O)O)cc3C(F)(F)F)cnc2n1 (stereo in doubt; 2vt)
T-cell [3]; t-cell
  IC50: 16.8 ng/mL (≈ 0.0319 µM)
[4]
  IC50: 19.5 ng/mL (≈ 0.037 µM)
Mus musculus [5]
  Suppressive dose: 5 mg/kg
EL4
  IC50: > 100 µM

## Nc1nc(N)c2nc(CNc3ccc(C(=O)N[C@@H](CC(F)C(=O)O)C(=O)O)cc3Cl)cnc2n1 (stereo partly drawn)
[1]
  selectivity ratio: 100
[2]
  Lethal dose: 80 mg/kg
T-cell [3]; [12]
  IC50: 4.3 ng/mL (≈ 0.00872 µM)
[4]
  IC50: 11.8 ng/mL (≈ 0.0239 µM)
Mus musculus [5]
  Suppressive dose: 0.8 mg/kg
EL4
  IC50: > 100 µM

## CCc1cc(C(=O)N[C@@H](CC(F)C(=O)O)C(=O)O)ccc1NCc1cnc2nc(N)nc(N)c2n1 (stereo in doubt; form 2)
Rattus norvegicus
  ED50: 0.89 mg/kg
[1]
  Safety index: 120
[2]
  Lethal dose: 150 mg/kg
T-cell [3]; t-cell
  IC50: 3.2 ng/mL (≈ 0.00658 µM)
Mus musculus [6]; 2.5 mg/kg
  Log2: 4.6
[4]
  IC50: 9.2 ng/mL (≈ 0.0189 µM)
Mus musculus [7]; 0.625 mg/kg
  Log2: 5.4
Mus musculus [5]
  Suppressive dose: 2.5 mg/kg
Mus musculus [9]; 1.25 mg/kg
  Log2: 5.2
[10]
  Ratio: 12.2
[11]
  LD50: 10.9 mg/kg

## Nc1nc(N)c2nc(CNc3ccc(C(=O)N[C@@H](CC(F)C(=O)O)C(=O)O)cc3F)cnc2n1 (stereo partly drawn)
Rattus norvegicus; [13]
  ED50: 0.62 mg/kg
[1]
  selectivity ratio: 160
[2]
  Lethal dose: 200 mg/kg
T-cell [3]; [12]
  IC50: 9.4 ng/mL (≈ 0.0197 µM)
Mus musculus [6]
  Log2: 5.2
[4]
  IC50: 22.7 ng/mL (≈ 0.0476 µM)
Mus musculus [7]
  Log2: 6.2
Mus musculus [5]
  Suppressive dose: 1.25 mg/kg
Mus musculus [9]
  Log2: 6.8
[10]
  Ratio: 46.8
[11]; read-out: LD50
  LD50: 29 mg/kg
EL4
  IC50: > 100 µM

## Nc1nc(N)c2nc(CNc3ccc(C(=O)N[C@@H](CC(F)C(=O)O)C(=O)O)cc3C(F)(F)F)cnc2n1 (stereo in doubt; 2ve)
T-cell [3]; t-cell
  IC50: 8 ng/mL (≈ 0.0152 µM)
[4]
  IC50: 14.3 ng/mL (≈ 0.0272 µM)

## CCc1cc(C(=O)N[C@@H](CC(F)C(=O)O)C(=O)O)ccc1NCc1cnc2nc(N)nc(N)c2n1 (stereo in doubt; form 1)
Rattus norvegicus; [13]
  ED50: 0.8 mg/kg
[1]
  selectivity ratio: 160
[2]
  Lethal dose: 100 mg/kg
T-cell [3]; [12]
  IC50: 3.8 ng/mL (≈ 0.00781 µM)
Mus musculus [6]; 2.5 mg/kg
  Log2: 3.2
[4]
  IC50: 9.7 ng/mL (≈ 0.0199 µM)
Mus musculus [7]; 0.625 mg/kg
  Log2: 4.8
Mus musculus [5]
  Suppressive dose: 1.25 mg/kg
Mus musculus [9]; 1.25 mg/kg
  Log2: 3.8
[10]
  Ratio: 25
[11]; read-out: LD50
  LD50: 20 mg/kg
EL4
  IC50: > 100 µM

## Cc1cc(C(=O)N[C@@H](CC(F)C(=O)O)C(=O)O)sc1N(C)Cc1cnc2nc(N)nc(N)c2n1 (stereo in doubt; form 1)
[1]
  Safety index: > 18
[2]
  Lethal dose: > 180 mg/kg
T-cell [3]; t-cell
  IC50: 11.5 ng/mL (≈ 0.0234 µM)
[4]
  IC50: 14.9 ng/mL (≈ 0.0303 µM)
Mus musculus [5]
  Suppressive dose: 10 mg/kg
EL4
  IC50: > 100 µM

## Cc1cc(C(=O)N[C@@H](CC(F)C(=O)O)C(=O)O)sc1N(C)Cc1cnc2nc(N)nc(N)c2n1 (stereo in doubt; form 2)
Rattus norvegicus; [13]
  ED50: 0.8 mg/kg
[1]
  Safety index: 60
[2]
  Lethal dose: 150 mg/kg
T-cell [3]; t-cell
  IC50: 3.8 ng/mL (≈ 0.00772 µM)
[4]
  IC50: 5.1 ng/mL (≈ 0.0104 µM)
Mus musculus [5]
  Suppressive dose: 5 mg/kg
[10]
  Ratio: 57.5
[11]; read-out: LD50
  LD50: 46 mg/kg

## CN(Cc1cnc2nc(N)nc(N)c2n1)c1ccc(C(=O)N[C@@H](CC(F)C(=O)O)C(=O)O)cc1 (stereo in doubt; 2it)
T-cell [3]; t-cell
  IC50: 64.6 ng/mL (≈ 0.137 µM)
[4]
  IC50: 61.5 ng/mL (≈ 0.13 µM)
Mus musculus [5]
  Suppressive dose: >400 mg/kg
EL4
  IC50: > 100 µM

## CN(Cc1cnc2nc(N)nc(N)c2n1)c1ccc(C(=O)N[C@@H](CC(F)C(=O)O)C(=O)O)cc1 (stereo in doubt; 2ie)
[1]
  selectivity ratio: 12
[2]
  Lethal dose: 600 mg/kg
T-cell [3]; t-cell
  IC50: 25.9 ng/mL (≈ 0.0548 µM)
[4]
  IC50: 21 ng/mL (≈ 0.0445 µM)
Mus musculus [5]
  Suppressive dose: 50 mg/kg

## Nc1nc(N)c2nc(CNc3ccc(C(=O)N[C@@H](CC(F)C(=O)O)C(=O)O)cc3Br)cnc2n1 (stereo partly drawn)
Rattus norvegicus; [13]
  ED50: 0.43 mg/kg
[1]
  selectivity ratio: > 80
[2]
  Lethal dose: > 200 mg/kg
T-cell [3]; [12]
  IC50: 2.1 ng/mL (≈ 0.00391 µM)
[4]
  IC50: 8.2 ng/mL (≈ 0.0153 µM)
Mus musculus [5]
  Suppressive dose: 5 mg/kg
[10]
  Ratio: 46.5
[11]; read-out: LD50
  LD50: 20 mg/kg
EL4
  IC50: > 100 µM

— ChEMBL document CHEMBL1130178, “Synthesis and evaluation of novel fluorinated methotrexate derivatives for application to rheumatoid arthritis treatment” (J Med Chem, 1997)
